Data on nine compounds can be found in ChEMBL document CHEMBL3272253, “Relationship of molecular structure to in vivo scintigraphic distribution patterns of carbon-11 labeled compounds. 3. (11C)Hydantoins” (J Med Chem, 1976).

Holding throughout (assay type): ADME, organism-based, Canis lupus familiaris
Holding throughout (details): in vivo

Series [1] relates to Canis familiaris. Put plainly: Drug level in iv dosed dog after 5 to 30 mins by gamma-scintillation counting analysis. The method, boiled down: (§1)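 Carbon-11-labeled hydantoin, 1–59 mCi of final product, dissolved in 1–1.5% aqueous NaOH and given iv to dogs. Distribution imaged serially for up to 2 hr or more with a scintillation camera fitted with a pinhole collimator (1-cm hyperbolic aperture), with whole-body scintiphotos at about 5 and 30 min. Readout is qualitative to semiquantitative; no coincidence imaging.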

Series [2] can be described thus: Drug level in iv dosed dog lung after 5 to 30 mins by gamma-scintillation counting analysis. The gist of the method:
as §1

For series [3], the system named is Liver. Put plainly: Drug level in iv dosed dog liver after 5 to 30 mins by gamma-scintillation counting analysis. The gist of the method: as §1
Series [4] relates to Nucleic Acid. Put plainly: Ratio of drug level in iv dosed dog brain to temporal muscle after 73 mins by gamma-scintillation counting analysis. The gist of the method:
(§2)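 Dogs were dosed iv with 11C-labeled hydantoin. Tissues and fluids were collected at necropsy 73 or 80 min post-dose and counted at fixed geometry in front of a thallium-activated NaI scintillation detector. Values are cpm/g of tissue divided by cpm/g of temporal muscle.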

Series [5] concerns Nucleic Acid. Put plainly: Ratio of drug level in iv dosed dog lung to temporal muscle after 73 mins by gamma-scintillation counting analysis. The gist of the method: as §2
Series [6] relates to Nucleic Acid. Put plainly: Ratio of drug level in iv dosed dog washed heart to temporal muscle after 73 mins by gamma-scintillation counting analysis. The method, boiled down:
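[11C]-labeled hydantoin, from carrier-free [11C]HCN, given intravenously to dogs. Heart washed and taken at necropsy 73 min after dosing, along with temporal muscle. Tissues were counted at fixed geometry before a thallium-activated NaI scintillation detector. Value is cpm/g washed heart divided by cpm/g temporal muscle.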

The subject of series [7] is Nucleic Acid. Put plainly: Ratio of drug level in iv dosed dog liver to temporal muscle after 73 mins by gamma-scintillation counting analysis. The method, boiled down: as §2
Series [8] relates to Nucleic Acid. Put plainly: Ratio of drug level in iv dosed dog bile to temporal muscle after 73 mins by gamma-scintillation counting analysis. The gist of the method: as §2
Series [9] deals with Nucleic Acid. Put plainly: Ratio of drug level in iv dosed dog spleen to temporal muscle after 73 mins by gamma-scintillation counting analysis. The method, boiled down:
as §2

Series [10] relates to Nucleic Acid. Put plainly: Ratio of drug level in iv dosed dog stomach to temporal muscle after 73 mins by gamma-scintillation counting analysis. The gist of the method: as §2
In series [11] the test system is Nucleic Acid. Put plainly: Ratio of drug level in iv dosed dog pancreas to temporal muscle after 73 mins by gamma-scintillation counting analysis. The gist of the method: as §2
Series [12] concerns Nucleic Acid. Put plainly: Ratio of drug level in iv dosed dog kidney to temporal muscle after 73 mins by gamma-scintillation counting analysis. The method, boiled down: as §2
Series [13] concerns Nucleic Acid. Put plainly: Ratio of drug level in iv dosed dog blood to temporal muscle after 73 mins by gamma-scintillation counting analysis. The method, boiled down: as §2
The subject of series [14] is Nucleic Acid. Put plainly: Ratio of drug level in iv dosed dog mesenteric fat to temporal muscle after 73 mins by gamma-scintillation counting analysis. The method, boiled down:
as §2

Series [15] has as its system Nucleic Acid. Put plainly: Ratio of drug level in iv dosed dog urine to temporal muscle after 73 mins by gamma-scintillation counting analysis. The gist of the method: as §2
The subject of series [16] is Nucleic Acid. Put plainly: Ratio of drug level in iv dosed dog cerebrospinal fluid to temporal muscle after 73 mins by gamma-scintillation counting analysis. The method, boiled down: as §2
Series [17] can be described thus: Drug level in iv dosed dog kidney after 5 to 30 mins by gamma-scintillation counting analysis. The method, boiled down: as §1
Series [18] is described as follows: Drug excretion in iv dosed dog urine after 5 to 30 mins by gamma-scintillation counting analysis. The gist of the method:
as §1

Series [19] is described as follows: Drug level in iv dosed dog vein by gamma-scintillation counting analysis. The method, boiled down:
as §1

Series [20] in a line: Drug level in iv dosed dog lung by gamma-scintillation counting analysis. The method, boiled down:
as §1

Series [21] concerns Liver. Put plainly: Drug level in iv dosed dog liver by gamma-scintillation counting analysis. The gist of the method:
as §1

Series [22] has as its system Canis familiaris. Put plainly: Drug level in iv dosed dog by gamma-scintillation counting analysis. The method, boiled down:
as §1

A short description of series [23]: Drug level in iv dosed dog kidney by gamma-scintillation counting analysis. The method, boiled down: as §1
Series [24] can be described thus: Drug excretion in iv dosed dog urine by gamma-scintillation counting analysis. The method, boiled down: as §1
Another series concerns Brain. Put plainly: Drug level in iv dosed dog brain by gamma-scintillation counting analysis. The gist of the method:
as §1

Regarding `CC1(c2ccccc2)NC(=O)N[11C]1=O` (configuration not stated), the Drug uptake result in the series with Canis familiaris [1] is given as “Active”.
Turning to `CCC1(c2ccccc2)NC(=O)N[11C]1=O` (configuration not stated), the Drug uptake entry (in the series on Canis familiaris [1]; in series [2]; in the series on Liver [3]) was “Active” in each case. For the same compound, the Ratio in the series on Nucleic Acid [4] was 1.25; in the series with Nucleic Acid [5] it was 0.75; in the series with Nucleic Acid [6], 1; in the series with Nucleic Acid [7], 1.33; in the series with Nucleic Acid [8] it was 1.58; in the series on Nucleic Acid [9], 1.25. Moreover, the Ratio with Nucleic Acid [10] is 0.92; in the series with Nucleic Acid [11], 1.67; with Nucleic Acid [12], 1.25; in the series on Nucleic Acid [13] it was 1; with Nucleic Acid [14], 0.75; in the series on Nucleic Acid [15] it was 0.67. For the same compound, the Ratio with Nucleic Acid [16] was 2.67.
Take `CCCC1(c2ccccc2)NC(=O)N[11C]1=O` (configuration not stated): the Drug uptake entry with Canis familiaris [1] is on record as “Active”.
For the compound `O=C(O)CCC1(c2ccccc2)NC(=O)N[11C]1=O` (configuration not stated), the Drug uptake entry (with Canis familiaris [1]; in series [17]) was “Active” each time. For the same compound, in series [18], the Drug excretion entry was “metabolite_detected”.
Regarding `O=C1N[11C](=O)C2(CCCCC2)N1`, the Drug uptake result (in series [19]; in series [20]; in the series on Liver [21]; in the series with Canis familiaris [22]; in series [23]) was “Active” each time. In series [24], the Drug excretion entry is recorded as “metabolite_detected”.
Take `O=C1N[11C](=O)C2(CCCCCC2)N1`: the Drug uptake entry in the series on Liver [21] and with Brain was “Active” each time.
In the case of `O=C1N[11C](=O)C2(CCCCCCC2)N1`, in the series with Brain, the Drug uptake result is “Not Active”.
Take `O=C1N[11C](=O)C2(N1)c1ccccc1-c1ccccc12`: the Drug uptake entry in the series on Brain is given as “Not Active”.
In the case of `O=C1N[11C](=O)C2(CCCc3ccccc32)N1` (configuration not stated), the Drug uptake result in the series with Brain was “Not Active”.
